Test results from ChEMBL document CHEMBL5096186, “Design, Synthesis, and Biological Evaluation of Novel Pyrimido[4,5-b]indole Derivatives Against Gram-Negative Multidrug-Resistant Pathogens” (J Med Chem, 2021).
≈ marks a conversion by molar mass, not a printed value.

Tests used:
[1] = test system: Pseudomonas aeruginosa; assay: Antibacterial activity against wild type Pseudomonas aeruginosa ATCC 27853 assessed as reduction in bacterial growth incubated for 18 to 20 hrs by CLSI based microdilution method; type: functional; conditions: time 18-20 hrs
Summary of the method: (§1)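 CLSI broth microdilution. Compounds in DMSO (levofloxacin and meropenem in water), serial twofold dilutions in broth, 64 to 0.008 μg/mL. […] Results reported as MIC ranges across strains.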

[2] = test system: Staphylococcus aureus; assay: Antibacterial activity against methicillin-resistant Staphylococcus aureus strains 15 1 to 4 assessed as reduction in bacterial growth incubated for 18 to 20 hrs by CLSI based microdilution method; type: functional; conditions: time 18-20 hrs
Summary of the method: (§2)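 Broth microdilution per CLSI. Compounds dissolved in DMSO (levofloxacin and meropenem in water) as 64 μg/mL stock, then serial twofold dilutions in broth giving 64 to 0.008 μg/mL. […] Clinical isolates tested as several strains per group; racemic GP-1 served as positive control; values given as MIC ranges.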

[3] = test system: Pseudomonas aeruginosa; assay: Antibacterial activity against multidrug resistant Pseudomonas aeruginosa strains 15 1 to 3 assessed as reduction in bacterial growth incubated for 18 to 20 hrs by CLSI based microdilution method; type: functional; conditions: time 18-20 hrs; summary of the method: as §2
[4] = test system: Acinetobacter baumannii; assay: Antibacterial activity against wild type Acinetobacter baumannii NCTC 13304 assessed as reduction in bacterial growth incubated for 18 to 20 hrs by CLSI based microdilution method; type: functional; conditions: time 18-20 hrs; summary of the method: as §2
[5] = test system: Staphylococcus epidermidis; assay: Antibacterial activity against methicillin-sensitive Staphylococcus epidermidis strains 15 1 to 4 assessed as reduction in bacterial growth incubated for 18 to 20 hrs by CLSI based microdilution method; type: functional; conditions: time 18-20 hrs; summary of the method: as §2
[6] = test system: Escherichia coli; assay: Antibacterial activity against ESBL-producing multidrug resistant Escherichia coli assessed as reduction in bacterial growth incubated for 18 to 20 hrs by CLSI based microdilution method; type: functional; conditions: time 18-20 hrs; summary of the method: as §2
[7] = test system: Klebsiella pneumoniae; assay: Antibacterial activity agains wild type Klebsiella pneumoniae ATCC BAA-1705 assessed as reduction in bacterial growth incubated for 18 to 20 hrs by CLSI based microdilution method; type: functional; conditions: time 18-20 hrs; summary of the method: as §1
[8] = test system: Klebsiella pneumoniae; assay: Antibacterial activity agains wild type Klebsiella pneumoniae ATCC BAA-2470 assessed as reduction in bacterial growth incubated for 18 to 20 hrs by CLSI based microdilution method; type: functional; conditions: time 18-20 hrs; summary of the method: as §2
[9] = test system: Escherichia coli; assay: Antibacterial activity against multidrug resistant wild type Escherichia coli NCTC 13353 assessed as reduction in bacterial growth incubated for 18 to 20 hrs by CLSI based microdilution method; type: functional; conditions: time 18-20 hrs; summary of the method: as §2
[10] = test system: Staphylococcus epidermidis; assay: Antibacterial activity against methicillin-resistant Staphylococcus epidermidis strains 15 1 to 4 assessed as reduction in bacterial growth incubated for 18 to 20 hrs by CLSI based microdilution method; type: functional; conditions: time 18-20 hrs; summary of the method: as §2
[11] = test system: Escherichia coli; assay: Antibacterial activity against Escherichia coli ATCC 35218 strains 15 1 to 3 assessed as reduction in bacterial growth incubated for 18 to 20 hrs by CLSI based microdilution method; type: functional; conditions: time 18-20 hrs; summary of the method: as §1
[12] = test system: Pseudomonas aeruginosa; assay: Antibacterial activity against IMP4-producing multidrug resistant Pseudomonas aeruginosa assessed as reduction in bacterial growth incubated for 18 to 20 hrs by CLSI based microdilution method; type: functional; conditions: time 18-20 hrs; summary of the method: as §2
[13] = test system: Klebsiella pneumoniae; assay: Antibacterial activity against KPC2-producing multidrug resistant Klebsiella pneumoniae assessed as reduction in bacterial growth incubated for 18 to 20 hrs by CLSI based microdilution method; type: functional; conditions: time 18-20 hrs; summary of the method: as §2
[14] = test system: Staphylococcus aureus; assay: Antibacterial activity against methicillin-sensitive Staphylococcus aureus strains 15 1 to 4 assessed as reduction in bacterial growth incubated for 18 to 20 hrs by CLSI based microdilution method; type: functional; conditions: time 18-20 hrs; summary of the method: as §2
[15] = test system: Acinetobacter baumannii; assay: Antibacterial activity agains OXA23-producing multidrug resistant Acinetobacter baumannii assessed as reduction in bacterial growth incubated for 18 to 20 hrs by CLSI based microdilution method; type: functional; conditions: time 18-20 hrs; summary of the method: as §2
[16] = test system: Escherichia coli; assay: Antibacterial activity against multidrug resistant wild type Escherichia coli ATCC BAA-2340 assessed as reduction in bacterial growth incubated for 18 to 20 hrs by CLSI based microdilution method; type: functional; conditions: time 18-20 hrs; summary of the method: as §2
[17] = test system: Escherichia coli; assay: Antibacterial activity against ESBL-producing Escherichia coli ATCC 35218 strains 15 1 to 3 assessed as reduction in bacterial growth incubated for 18 to 20 hrs by CLSI based microdilution method; type: functional; conditions: time 18-20 hrs; summary of the method: as §1
[18] = molecular target: hERG (KCNH2) potassium channel (Homo sapiens, UniProt Q12809); assay: Inhibition of hERG potassium channel assessed as maximum inhibition rate at 40 uM at -80 mV holding potential incubated for 120 seconds by whole cell-automated voltage clamp analysis assay relative to control; type: toxicity; conditions: time 120 sec
Summary of the method: (§3)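 Automated whole-cell patch clamp, holding potential −80 mV. Voltage protocol applied every 20 s. Baseline set with external solution containing 0.1% DMSO and stabilised 3 min. Compound applied until steady state, at least 3 min, then washout. Maximum tested concentration 40 μM, or 3 μM for cisapride as positive control.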

[19] = Metabolic stability in rat liver microsome assessed as intrinsic clearance at 0.1 uM in presence of NADPH incubated upto 60 mins by LC-MS/MS analysis; type: ADME; conditions: microsomes, 1 h
Summary of the method: (§4)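 Compound at 0.1 μM final, in 0.01% DMSO with 0.005% BSA. Incubated with rat or human liver microsomes at 0.33 mg/mL in 0.1 M Tris-HCl, pH 7.4, with 5 mM MgCl₂ and 1 mM NADPH, at 37 °C. Samples at 0, 7, 17, 30 and 60 min quenched with cold methanol and analysed by LC-MS/MS. Half-life, Cl_int and MF% derived as previously described.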

[20] = Metabolic stability in rat liver microsome assessed as metabolic bioavailability at 0.1 uM in presence of NADPH incubated upto 60 mins by LC-MS/MS analysis; type: ADME; conditions: liver microsomes; summary of the method: as §4
[21] = Metabolic stability in human liver microsome assessed as metabolic bioavailability at 0.1 uM in presence of NADPH incubated upto 60 mins by LC-MS/MS analysis; type: ADME; conditions: liver microsomes; summary of the method: as §4
[22] = molecular target: Voltage-gated inwardly rectifying potassium channel KCNH2 (Homo sapiens, UniProt Q12809); assay: Inhibition of hERG potassium channel assessed as […] at -80 mV holding potential incubated for 120 seconds by whole cell-automated voltage clamp analysis assay; type: toxicity; summary of the method: as §3
[23] = Metabolic stability in human liver microsome assessed as intrinsic clearance at 0.1 uM in presence of NADPH incubated upto 60 mins by LC-MS/MS analysis; type: ADME; conditions: microsomes, 1 h; summary of the method: as §4
[24] = Metabolic stability in human liver microsome assessed as elimination half life at 0.1 uM in presence of NADPH incubated upto 60 mins by LC-MS/MS analysis; type: ADME; conditions: liver microsomes, read-out: beta t1/2; summary of the method: as §4
[25] = Metabolic stability in rat liver microsome assessed as elimination half life at 0.1 uM in presence of NADPH incubated upto 60 mins by LC-MS/MS analysis; type: ADME; conditions: liver microsomes, read-out: beta t1/2; summary of the method: as §4

Sequence of Voltage-gated inwardly rectifying potassium channel KCNH2 (Q12809 whole entry): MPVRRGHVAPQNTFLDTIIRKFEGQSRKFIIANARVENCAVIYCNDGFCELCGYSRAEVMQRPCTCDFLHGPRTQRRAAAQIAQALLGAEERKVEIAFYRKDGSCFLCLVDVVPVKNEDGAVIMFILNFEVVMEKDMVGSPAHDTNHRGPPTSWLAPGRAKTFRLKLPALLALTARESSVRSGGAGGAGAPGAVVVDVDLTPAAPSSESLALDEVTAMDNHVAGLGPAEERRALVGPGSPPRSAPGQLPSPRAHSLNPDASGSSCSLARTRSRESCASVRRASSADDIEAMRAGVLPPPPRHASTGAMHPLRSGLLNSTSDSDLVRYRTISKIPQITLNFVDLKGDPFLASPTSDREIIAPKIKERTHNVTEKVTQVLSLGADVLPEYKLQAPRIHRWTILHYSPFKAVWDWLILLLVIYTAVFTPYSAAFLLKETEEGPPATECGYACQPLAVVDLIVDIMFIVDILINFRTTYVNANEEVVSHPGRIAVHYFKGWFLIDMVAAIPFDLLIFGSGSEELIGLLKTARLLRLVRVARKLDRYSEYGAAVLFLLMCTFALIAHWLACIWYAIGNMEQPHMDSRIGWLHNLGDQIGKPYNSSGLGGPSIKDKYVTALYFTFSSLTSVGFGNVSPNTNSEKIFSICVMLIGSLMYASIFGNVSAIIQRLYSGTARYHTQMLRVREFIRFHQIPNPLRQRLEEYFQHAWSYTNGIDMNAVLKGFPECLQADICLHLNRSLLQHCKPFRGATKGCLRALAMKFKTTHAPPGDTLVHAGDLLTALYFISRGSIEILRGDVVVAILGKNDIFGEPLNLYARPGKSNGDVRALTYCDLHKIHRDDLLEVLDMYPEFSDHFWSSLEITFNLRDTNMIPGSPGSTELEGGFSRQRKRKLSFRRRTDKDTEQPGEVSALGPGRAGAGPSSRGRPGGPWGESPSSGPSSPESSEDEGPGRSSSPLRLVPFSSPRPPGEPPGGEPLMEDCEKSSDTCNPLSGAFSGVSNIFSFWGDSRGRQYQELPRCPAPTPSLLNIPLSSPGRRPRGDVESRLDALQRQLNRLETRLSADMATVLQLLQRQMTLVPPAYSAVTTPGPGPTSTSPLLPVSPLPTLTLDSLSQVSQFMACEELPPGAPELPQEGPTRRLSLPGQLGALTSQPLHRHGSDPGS
Sequence of hERG (KCNH2) potassium channel (Q12809 whole entry): as above

| SMILES | MIC [1] | MIC [2] | MIC [3] | MIC [4] | MIC [5] | MIC [6] | MIC [7] | MIC [8] | MIC [9] | MIC [10] | MIC [11] | MIC [12] | MIC [13] | MIC [14] | MIC [15] | MIC [16] | MIC [17] | further results |
| --- | --- | --- | --- | --- | --- | --- | --- | --- | --- | --- | --- | --- | --- | --- | --- | --- | --- | --- |
| C[C@H]1COc2c(N3CCN(C)CC3)c(F)cc3c(=O)c(C(=O)O)cn1c23.C[C@H]1COc2c(N3CCN(C)CC3)c(F)cc3c(=O)c(C(=O)O)cn1c23.O [LEVOFLOXACIN] | 2 µg/mL | 16 µg/mL | 0.5 µg/mL | 4 µg/mL | 0.125 µg/mL | 8 µg/mL | 64 µg/mL | 16 µg/mL | 32 µg/mL | > 4 µg/mL | ≤ 0.03 µg/mL | 4 µg/mL | ≥ 32 µg/mL | 0.25 µg/mL | 4 µg/mL | 4 µg/mL | – | – |
| CNc1cc(F)cc2c1[nH]c1nc(Oc3cnc(C)nc3)nc(N3CC(=CCN)C3)c12 | – | 0.5 µg/mL (≈ 1.19 µM) | ≥ 16 µg/mL | – | 0.25 µg/mL (≈ 0.595 µM) | – | – | – | – | 0.25 µg/mL (≈ 0.595 µM) | 0.5 µg/mL (≈ 1.19 µM) | – | – | 0.5 µg/mL (≈ 1.19 µM) | – | – | 8 µg/mL (≈ 19 µM) | – |
| CCC(CN)=C1CN(c2nc(Oc3cnc(CO)nc3)nc3[nH]c4c(NC)cc(F)cc4c23)C1 | 4 µg/mL (≈ 8.61 µM) | – | > 4 µg/mL | 1 µg/mL (≈ 2.15 µM) | < 0.008 µg/mL | 1 µg/mL (≈ 2.15 µM) | 8 µg/mL (≈ 17.2 µM) | 2 µg/mL (≈ 4.31 µM) | 0.5 µg/mL (≈ 1.08 µM) | – | 0.25 µg/mL (≈ 0.538 µM) | > 8 µg/mL | 4 µg/mL (≈ 8.61 µM) | < 0.008 µg/mL | 1 µg/mL (≈ 2.15 µM) | 1 µg/mL (≈ 2.15 µM) | 0.5 µg/mL (≈ 1.08 µM) | inhibition at 2 min, 40 µM [18]: 30.9%; CLH [19]: 176.4 mL/min/g; Fh at 1 h, 0.1 µM [20]: 20.1%; Fh at 1 h, 0.1 µM [21]: 35%; IC50 [22]: > 40 µM; CLH [23]: 36.3 mL/min/g; half-life at 0.1 µM [24]: 57.8 min; half-life at 0.1 µM [25]: 11.9 min |
